Laboratory results taken from ChEMBL document CHEMBL3085771, “Azetidinone-retinoid hybrids: synthesis and differentiative effects” (Eur J Med Chem, 2013).
Calls of active or inactive are those of the source. The calls are words filed in the database; no cut-off is given here.

How the values were obtained:
SH-SY5Y [1] = assay: Induction of cell differentiation in human SH-SY5Y cells assessed as neural-like differentiation at 10 uM after 6 days using beta3-tubulin and NF200 staining by microscopic analysis; type: functional, cell-based
Method in brief: (§1)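 SH-SY5Y grown on BME-coated glass coverslips at 1×10⁴ cells/cm², treated from 24 h for 6 days, medium changed every 48 h. Controls were untreated cells and RA 10 microM. Cells fixed in 4% PFA, immunostained overnight at 4 °C for βIII-tubulin and NF200, and counterstained with Hoechst. Imaged at 20×; immunoreactive area normalized to cell number, mean ± SD.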

SH-SY5Y [2] = assay: Cytotoxicity against human SH-SY5Y cells assessed as doubling time at 10 uM after 24 to 96 hrs by trypan blue exclusion assay (reference value: 34.9 hrs); type: functional, cell-based
[3] = Cytotoxicity against human SH-SY5Y cells assessed as doubling time at 10 uM after 24 to 72 hrs by trypan blue exclusion assay (reference value: 34.9 hrs); type: functional
SH-SY5Y [4] = assay: Cytotoxicity against human SH-SY5Y cells at 10 uM after 72 to 96 hrs by MTT assay; type: functional, cell-based
SH-SY5Y [5] = assay: Cytotoxicity against human SH-SY5Y cells at 10 uM after 48 hrs by MTT assay; type: functional, cell-based
[6] = Cytotoxicity against human SH-SY5Y cells after 24 hrs by MTT assay
SH-SY5Y [7] = assay: Induction of cell differentiation in human SH-SY5Y cells assessed as neural-like differentiation at 7.5 uM after 6 days using beta3-tubulin and NF200 staining by microscopic analysis; type: functional, cell-based; method in brief: as §1
SH-SY5Y [8] = assay: Cytotoxicity against human SH-SY5Y cells assessed as doubling time at 7.5 uM after 24 to 96 hrs by trypan blue exclusion assay (reference value: 34.9 hrs); type: functional, cell-based
[9] = Cytotoxicity against human SH-SY5Y cells assessed as doubling time at 7.5 uM after 24 to 72 hrs by trypan blue exclusion assay (reference value: 34.9 hrs); type: functional
SH-SY5Y [10] = assay: Cytotoxicity against human SH-SY5Y cells at 7.5 uM after 72 to 96 hrs by MTT assay; type: functional, cell-based

Compound | Activity (SH-SY5Y [1]) | Activity (SH-SY5Y [2]) | Time [3] | Activity (SH-SY5Y [4]) | Activity (SH-SY5Y [5]) | IC50 [6] | Activity (SH-SY5Y [7]) | Activity (SH-SY5Y [8]) | Time [9] | Activity (SH-SY5Y [10])
CC1=C(/C=C/C(C)=C\CNC(=O)/C=C2/CC(=O)N2)C(C)(C)CCC1 | Active | inactive | 51.25 h | Active | Active | 35 µM | – | – | – | –
CC1=C(/C=C/C(C)=C/CNC(=O)/C=C2/CC(=O)N2)C(C)(C)CCC1 | Active | inactive | 39.78 h | Active | Active | 38 µM | – | – | – | –
CC1=C(/C=C/C(C)=C/C=C/C(C)=C/C(=O)O)C(C)(C)CCC1 | Active | – | – | – | – | – | – | – | – | –
CSN1C(=O)CC1CC/C=C/C(=O)Nc1ccccc1 (stereo not drawn) | – | – | – | – | – | 10 µM | inactive | inactive | 39 h | Active
